Screens as filed in PubChem.
Rows were chosen to be rich in hits. Some 3.7% of all compounds tested hit in one or more screens of this group.
procasp7 counter: activates human procaspase-7, counter-screen for procaspase-3 activators. AID 463210. activation, % at 8.5 µM. P55210. recombinant procaspase-7, Ac-DEVD-pNA absorbance 405 nm; D23A/D198A/D206A triple mutant, cannot self-cleave; scale: DMSO 0, 5 µM enzyme 100. actives 0.093% (n = 330,000);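 active means percent activation above the screen-wide mean plus 3 SD, cut at about 25% in these data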
Target sequence (P55210 whole entry D23A/D198A/D206A): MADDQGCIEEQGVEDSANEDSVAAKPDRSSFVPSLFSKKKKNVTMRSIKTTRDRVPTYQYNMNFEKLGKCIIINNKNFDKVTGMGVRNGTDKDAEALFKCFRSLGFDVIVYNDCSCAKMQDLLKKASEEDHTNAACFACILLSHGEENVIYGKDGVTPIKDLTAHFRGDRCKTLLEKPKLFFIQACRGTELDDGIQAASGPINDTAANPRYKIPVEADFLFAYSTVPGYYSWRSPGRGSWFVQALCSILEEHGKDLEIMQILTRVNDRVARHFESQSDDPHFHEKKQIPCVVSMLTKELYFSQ
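Assay system: Uncleavable procaspase-7 mutant enzyme / Input: 2 µM procaspase-7 mutant as dispensed / Dosing: single nominal 8.5 µM compound dose, 0.8% DMSO final / Timing: 1 h enzyme–compound preincubation and 2 h substrate reaction, both 25 °C / Detection: p-Nitroaniline absorbance at 405 nm, read at 0 and 120 min / Replication: singlicate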
procasp3 activ: activates human procaspase-3. activation, % at 8.5 µM. recombinant procaspase-3 D3A, Ac-DEVD-pNA absorbance 405 nm. AID 463141. actives 0.11% (n = 330,000). P42574;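 active means activation above the mean of all tested compounds plus 3 SD, cut at about 21% in these data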
Target sequence (P42574 whole entry D9A/D28A/D175A): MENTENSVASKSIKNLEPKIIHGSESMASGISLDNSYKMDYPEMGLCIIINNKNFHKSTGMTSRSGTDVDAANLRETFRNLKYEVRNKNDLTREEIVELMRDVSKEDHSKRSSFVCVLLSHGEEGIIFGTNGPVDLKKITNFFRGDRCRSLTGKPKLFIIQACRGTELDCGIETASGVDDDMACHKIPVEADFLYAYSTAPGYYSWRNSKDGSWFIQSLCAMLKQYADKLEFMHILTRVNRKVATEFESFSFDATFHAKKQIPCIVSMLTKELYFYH
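Technique: 405 nm absorbance of p-nitroaniline, reads at 0 and 120 min; Test system: Procaspase-3 D3A mutant; Incubation: 1 h enzyme-compound preincubation, then 2 h substrate reaction, 25 °C; Repeats: singlicate, each compound tested once; Benchmarks: low control DMSO wells, high control DMSO plus 5 µM PC-3 D3A.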
aDG glyco up: increases alpha dystroglycan glycosylation. AID 624168. activation, % at 10 µM. Pro5-aDG cells, alpha-DG glycosylation AlphaScreen (IIH6); 0% Pro5, 100% B10-LARGE cell signal. actives 0.22% (n = 360,000);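 active means activation of at least 8% versus controls, or a plate z-score of at least 8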;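 further: Pro5 are CHO cells carrying HIG-tagged alpha-DG that lacks glycosylation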
MPTP inh: inhibitors of mitochondrial permeability transition pore; isolated mouse mitochondria, Ca2+ swelling absorbance, 30 min; inhibition, % at 10 µM; actives 1.4% (n = 360,000);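 active means inhibition of 50% or more, scaled per plate between neutral and stimulator controls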
GRIN3A LBD mod: modulators (binders) of human NR3A ligand-binding domain. NR3A LBD differential scanning fluorimetry, Tm shift; 0% = protein alone, 100% = glycine-bound protein. Tm shift relative to glycine control, % at 25 µM. actives 2.5% (n = 340,000). AID 1259313;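 active means melting temperature shift of at least 10% of the positive control shift, at one fixed dose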
Rh123 counter: Rhodamine 123 counter-screen of mitochondrial pore hits. shares compounds with MPTP inh. isolated mitochondria, membrane potential, Rhodamine 123 fluorescence. inhibition, % at 10 µM. actives 78% (n = 5,000). AID 624504; in the data active means inhibition above about 22%
MPTP swell DR: dose response confirmation of mitochondrial permeability transition pore inhibitors. shares compounds with MPTP inh. isolated mitochondria swelling, absorbance. IC50, µM. actives 58% (n = 780). AID 651561; in the data active means IC50 below about 20 µM
MPTP counter DR: active in counter-screen for permeability transition pore inhibitors. shares compounds with MPTP inh. isolated mitochondria counterscreen, fluorescence read-out. IC50, µM. actives 49% (n = 780). AID 651564; in the data active means IC50 below about 80 µM
aDG glyco conf: confirmation of alpha dystroglycan glycosylation activators; shares compounds with aDG glyco up; actives 17% (n = 600); AID 651671; activation, % at 10 µM (by protocol); Pro5-aDG cells, alpha-DG glycosylation, IIH6 AlphaLISA; scaled to LARGE-overexpressing B10 cells as 100%;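 active means activation of at least 7% in one or more replicates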;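 further: cells exposed to compound for two days before detection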
Hits are given with their value; - = inactive; . = not tested or not shown.

SMILES	procasp7 counter	procasp3 activ	aDG glyco up	MPTP inh	GRIN3A LBD mod	Rh123 counter	others
Oc1ccc(Cl)c(Cl)c1	-	-	-	-	-	.
Cc1ccnc(-n2c(C)nc3ccccc3c2=O)c1	-	-	7.8	-	-	.	aDG glyco conf=0.6
COC(=O)C1=Nc2ccccc2/C1=C\c1c(O)n(-c2cc(OC)ccc2OC)c(=O)[nH]c1=O	-	-	-	58	-	-	MPTP swell DR=-;MPTP counter DR=-
CN(Cc1ccccc1)Cc1ccccc1OC(=O)N(C)C	-	-	58	-	-	.	aDG glyco conf=-
COC(=O)C1=C(c2ccc(OC)c(OC)c2)C[C@@H]2CC[C@H]1N2C(=O)NCCCOC(C)C	-	-	-	-	-	.
CC(=O)OC1C(O)C2=C3C4(C)C1C(C)(C)C(=O)CC4C3(O)C(OC(C)=O)C1(CC1C)C2=O (stereo unspecified)	.	.	-	-	.	.
Cc1cc2c(C(C)C)c(O)c(O)c(C=O)c2c(O)c1-c1c(C)cc2c(C(C)C)c(O)c(O)c(C=O)c2c1O	.	.	-	85	.	-
O=C(NCc1ccccc1)c1cccn(Cc2ccccc2)c1=O	-	-	-	-	-	.
Cc1ccnc(-n2c(-c3ccccc3)nc3ccccc3c2=O)c1	-	-	-	-	-	.
Ic1ccccc1CN[C@@H]1C2CCN(CC2)[C@@H]1C(c1ccccc1)c1ccccc1	-	-	-	87	-	-
O=C(c1cc(C(=O)NCc2ccccc2)c(=O)n(Cc2ccccc2)c1)c1cc(Cl)ccc1O	-	-	-	82	13	75
COC(=O)C1=C(c2ccc(F)cc2F)C[C@@H]2CC[C@H]1N2C(=O)N1CCC(O)(c2ccc(Cl)cc2)CC1	-	-	-	-	-	.
O=C(NCC1=C(c2ccc3ccccc3c2)C[C@@H]2CC[C@H]1N2Cc1ccco1)c1ccc([N+](=O)[O-])cc1	.	.	-	-	.	.
CCOC(=O)[C@]12Cc3cc(Cl)ccc3[C@H]1N(C(C)C)C(=O)c1ccccc12	.	.	-	-	.	.
CC(=O)c1cn(CCCOc2ccccc2)c2ccccc12	-	-	6.3	82	-	56	aDG glyco conf=-
CN1CCC(N(C)c2nc(-c3ccc([N+](=O)[O-])cc3)nc3ccccc23)CC1	.	.	-	102	-	-
CC(C)CCNC(=O)c1cc(C(=O)c2cc(Br)ccc2O)cn(CCC(C)C)c1=O	-	-	-	93	-	-	MPTP swell DR=-;MPTP counter DR=<2.5
Oc1cc(Cl)c(Cl)c(Cl)c1	.	.	-	95	-	87
COCCNC(=S)N1Cc2ccccc2-n2nncc2C1	.	.	-	-	.	.
Oc1cc(Cl)c(Cl)c(Cl)c1Cl	.	.	-	79	-	99
C/C(=C/C=C/[C@@H](C)C(=O)O)[C@H]1CN[C@H](C(=O)O)[C@H]1CC(=O)O	-	-	-	-	-	.
CCOP(=S)(OCC)Oc1nc(Cl)c(Cl)cc1Cl	-	-	-	-	-	.
CCC12CN3CC(CC)(CN(C1)C3c1cccnc1)C2=O (stereo unspecified)	-	-	-	-	-	.
c1ccc2c(N3CCNCC3)cccc2c1	-	-	-	70	-	-	MPTP swell DR=19;MPTP counter DR=-
CN1C2CCC1CC(OC(=O)c1ccc(Cl)cc1)C2 (stereo unspecified)	-	-	-	-	-	.
SMILES	procasp7 counter	procasp3 activ	aDG glyco up	MPTP inh	GRIN3A LBD mod	Rh123 counter	others
O=C1NC(=O)C(=Cc2ccc(-c3ccccc3[N+](=O)[O-])o2)C(=O)N1	-	-	-	51	-	47
CCC(=NCCO)c1c(O)n(C2CCCCC2)c(=O)[nH]c1=O	-	-	-	-	-	.
CCOC(=O)C1(CCOc2ccccc2)CCN(Cc2ccc(C)s2)CC1	-	-	-	65	-	82
Cc1ccccc1C(O)(Cc1ccccc1)C1CN2CCC1CC2 (stereo unspecified)	-	-	-	62	-	-	MPTP swell DR=16;MPTP counter DR=-
CCOC(=O)C1(CCc2ccccc2)CCN(Cc2ccc3c(c2)OCCO3)CC1	-	-	-	-	-	.
CN(C)P(=O)(CCl)Nc1ccccc1 (stereo unspecified)	-	-	-	-	-	.
CC(C)CCNC(=O)c1cc(C(=O)c2cc(F)ccc2O)cn(CCC(C)C)c1=O	-	-	-	53	-	-	MPTP swell DR=-;MPTP counter DR=5.9
CN1[C@@H]2CC[C@H]1CC(OC1c3ccccc3CCc3ccccc31)C2 (stereo partly specified)	-	-	-	97	-	-	MPTP swell DR=7.8;MPTP counter DR=-
C/C(=N\NC(N)=S)C1=CCC2C3CC[C@H]4CC(O)CC[C@]4(C)C3CC[C@]12C (stereo partly specified)	-	-	-	65	-	-	MPTP swell DR=18;MPTP counter DR=22
Nc1c2c(nc3sc4c(c13)CCCCC4)CCCC2	-	-	-	88	-	80
O=C1N(c2ccc(Cl)cc2)C(c2cccnc2)N2CCCN12 (stereo unspecified)	-	-	-	67	-	104
CC(NCc1cccc(Cl)c1Cl)C(O)c1ccccc1 (stereo unspecified)	-	-	-	72	-	-	MPTP swell DR=-;MPTP counter DR=-
CC(C)(C)c1cc(C=C(C#N)C#N)cc(C(C)(C)C)c1O	-	-	-	108	-	89
CNC(=O)O/N=C(\C)Cc1nnn(-c2cc(C)on2)n1	-	-	-	-	-	.
Cc1ccc2c(c1)CC1(CN2C)C(=O)NC(=O)N(CCc2ccccc2)C1=O (stereo unspecified)	-	-	-	-	-	.
CCC(=NCc1ccc2c(c1)OCO2)c1c(O)n(C2CCCCC2)c(=O)[nH]c1=O	-	-	-	78	-	68
N#CC(C#N)=Cc1ccc(O)c(O)c1	-	-	-	-	-	.
